Assays:
[1] = tested on: DU-145; assay: Cytotoxicity against human DU145 cells after 48 hrs by SRB assay; format: functional, cell-based; settings: Homo sapiens, DU-145, 48 h; for CC50: read-out: LC50 (the source's name)
Summary of the method: (§1)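 Cells grown in RPMI 1640 with 10% FBS and penicillin/streptomycin at 37 °C and 5% CO₂, trypsinized, then seeded at 5 × 10³/well. After 18 h drug-free attachment, samples in DMSO/EtOH/PBS (0.5:0.5:99) were added for 48 h continuous exposure. Cells were fixed with cold TCA (1 h, 4 °C) and stained with SRB (10 min). Tris-solubilized stain read at 490 nm. Triplicate wells, mean ± SD; GI₅₀ derived.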

[2] = Cytotoxicity against human IGROV cells after 48 hrs by SRB assay; format: functional; settings: for CC50: read-out: LC50 (the source's name); summary of the method: as §1
[3] = Cytotoxicity against human IGROV-ET cells after 48 hrs by SRB assay; format: functional; settings: for CC50: read-out: LC50 (the source's name); summary of the method: as §1
[4] = tested on: SK-MEL-28; assay: Cytotoxicity against human SK-MEL-28 cells after 48 hrs by SRB assay; format: functional, cell-based; settings: Homo sapiens, SK-MEL-28, 48 h; for GI50: read-out: GI50; for CC50: read-out: LC50 (the source's name); summary of the method: as §1
[5] = tested on: A549; assay: Cytotoxicity against human A549 cells after 48 hrs by SRB assay; format: functional, cell-based; settings: Homo sapiens, A549, 48 h; summary of the method: as §1
[6] = tested on: K562; assay: Cytotoxicity against human K562 cells after 48 hrs by SRB assay; format: functional; settings: K562, 48 h; for CC50: read-out: LC50 (the source's name); summary of the method: as §1
[7] = tested on: PANC-1; assay: Cytotoxicity against human PANC1 cells after 48 hrs by SRB assay; format: functional; settings: PANC-1, 48 h; for CC50: read-out: LC50 (the source's name); summary of the method: as §1
[8] = tested on: HT-29; assay: Cytotoxicity against human HT29 cells after 48 hrs by SRB assay; format: functional, cell-based; settings: Homo sapiens, HT-29, 48 h; for CC50: read-out: LC50 (the source's name); summary of the method: as §1
[9] = tested on: LoVo; assay: Cytotoxicity against human LoVo cells after 48 hrs by SRB assay; format: functional; settings: for CC50: read-out: LC50 (the source's name)
[10] = tested on: LoVo; assay: Cytotoxicity against human doxorubicin resistant LoVo cells after 48 hrs by SRB assay; format: functional; settings: for CC50: read-out: LC50 (the source's name); summary of the method: as §1
[11] = tested on: HeLa; assay: Cytotoxicity against human HeLa cells after 48 hrs by SRB assay; format: functional; settings: for CC50: read-out: LC50 (the source's name); summary of the method: as §1
[12] = Cytotoxicity against human HeLa-APL cells after 48 hrs by SRB assay; format: functional; summary of the method: as §1

Row | Structure (SMILES) | GI50 ([1]; read-out: GI50) [nM] | CC50 [1] [nM] | CC50 [2] [nM] | CC50 [3] [nM] | TGI [4] [nM] | CC50 [4] [nM] | LC50 [5] [nM] | CC50 [6] [nM] | GI50 [7] [nM] | TGI [7] [nM] | CC50 [7] [nM] | GI50 [8] [nM] | TGI [8] [nM] | CC50 [8] [nM] | GI50 [9] [nM] | TGI [9] [nM] | CC50 [9] [nM] | CC50 [10] [nM] | CC50 [11] [nM] | LC50 (concentration giving 50% net cell kill) [12] [nM] | further results
1 | CC[C@@H]1NC(=O)[C@H](Cc2ccccc2)NC(=O)[C@@H](C(C)C)NC(=O)[C@@H]([C@H](C)CC)NC(=O)[C@H](NC(=O)[C@H](NC(=O)[C@H](CCCN)NC(=O)[C@H]2CCCN2C(=O)[C@H](NC(=O)[C@@H](NC(=O)[C@@H](NC(=O)[C@H](NC(=O)CCCC(C)C)C(C)C)[C@@H](C)O)C(C)C)C(C)C)[C@H](C)CC)[C@H](C)OC(=O)[C@H](C(C)C)NC1=O | 3050 | 1700 | 1390 | 1170 | 3830 | 1980 | 1830 | 4260 | 3090 | 4980 | 2830 | 7350 | 9270 | 5250 | 3030 | 3860 | 4930 | 2930 | 1600 | 1840 | TGI [1]: 3070 nM; TGI [2]: 2220 nM; GI50 ([2]; read-out: GI50): 2810 nM; TGI [3]: 1430 nM; GI50 ([3]; read-out: GI50): 1640 nM; GI50 [4]: 4480 nM; GI50 [10]: 2720 nM; TGI [10]: 2820 nM
2 | C/C=C1\NC(=O)[C@H](Cc2ccccc2)NC(=O)[C@@H](C(C)C)NC(=O)[C@@H]([C@H](C)CC)NC(=O)[C@H](NC(=O)[C@H](NC(=O)[C@H](CCCN)NC(=O)[C@H]2CCCN2C(=O)[C@H](NC(=O)[C@@H](NC(=O)[C@@H](NC(=O)CNC(=O)CCCC(C)C)[C@@H](C)O)C(C)C)C(C)C)[C@H](C)CC)[C@H](C)OC(=O)[C@H](C(C)C)NC1=O |  | 1750 | 1430 | 1200 |  | 2040 | 1890 | 4390 | 499 | 1250 | 2110 | 10900 | 9540 | 5410 | 8760 | 8900 | 5180 | 5200 | 1650 | 1890 | GI50 [6]: 3850 nM; TGI [6]: 11400 nM; GI50 [10]: 11100 nM; TGI [10]: 9100 nM; GI50 [11]: 672 nM; TGI [11]: 1320 nM
3 | C/C=C1\NC(=O)[C@H](Cc2ccccc2)NC(=O)[C@@H](C(C)C)NC(=O)[C@@H]([C@H](C)CC)NC(=O)[C@H](NC(=O)[C@H](NC(=O)[C@H](CCCN)NC(=O)[C@H]2CCCN2C(=O)[C@H](NC(=O)[C@@H](NC(=O)[C@@H](NC(=O)[C@@H](CCC(=O)O)NC(=O)CCCC(C)C)[C@@H](C)O)C(C)C)C(C)C)[C@H](C)CC)[C@H](C)OC(=O)[C@H](C(C)C)NC1=O | 2840 | 1660 | 844 | 705 | 3750 | 1950 | 1800 | 3040 | 5310 | 4880 | 2770 | 2910 | 2960 | 3010 | 1950 | 2200 | 2490 | 2430 | 1570 | 1800 | TGI [1]: 3010 nM; GI50 [3]: 969 nM; GI50 ([3]; read-out: GI50): 1310 nM; GI50 [4]: 3730 nM; TGI [5]: 2960 nM; GI50 ([5]; read-out: GI50): 3250 nM; GI50 [10]: 2030 nM; TGI [10]: 2220 nM; GI50 [11]: 2940 nM; TGI [11]: 2720 nM; GI50 [12]: 2910 nM; TGI [12]: 3570 nM
4 | C/C=C1\NC(=O)[C@H](Cc2ccccc2)NC(=O)[C@@H](C(C)C)NC(=O)[C@@H]([C@H](C)CC)NC(=O)[C@H](NC(=O)[C@H](NC(=O)[C@H](CCCN)NC(=O)[C@H]2CCCN2C(=O)[C@H](NC(=O)[C@@H](NC(=O)[C@@H](NC(=O)[C@@H](C)NC(=O)CCCC(C)C)[C@@H](C)O)C(C)C)C(C)C)[C@H](C)CC)[C@H](C)OC(=O)[C@H](C(C)C)NC1=O | 1810 | 1200 | 828 | 714 | 1700 | 1470 | 1400 | 3310 | 1660 | 1900 | 2180 | 3030 | 3180 | 3340 | 1980 | 2260 | 2220 | 1850 | 963 | 1180 | TGI [1]: 1480 nM; GI50 [4]: 1990 nM; TGI [5]: 1430 nM; GI50 ([5]; read-out: GI50): 1460 nM; GI50 [10]: 800 nM; TGI [10]: 1270 nM; GI50 [11]: 1030 nM; TGI [11]: 998 nM; GI50 [12]: 1680 nM; TGI [12]: 1420 nM
5 | CC[C@@H](C)[C@@H](NC(=O)[C@H](CCCN)NC(=O)[C@H]1CCCN1C(=O)[C@H](NC(=O)[C@@H](NC(=O)[C@@H](NC(=O)[C@H](NC(=O)CCCC(C)C)C(C)C)[C@@H](C)O)C(C)C)C(C)C)C(=O)N[C@H]1C(=O)N[C@H]([C@H](C)CC)C(=O)N[C@H](C(C)C)C(=O)N[C@@H](Cc2ccccc2)C(=O)N[C@H](CC)C(=O)N[C@@H](C(C)C)C(=O)O[C@H]1C | 3260 | 1700 | 963 | 748 | 3360 | 1980 | 1830 | 2730 | 4090 | 4980 | 2830 | 3660 | 3410 | 3210 | 2630 | 2740 | 2830 | 2280 | 1600 | 1840 | TGI [1]: 3040 nM; GI50 [4]: 3100 nM; TGI [5]: 3020 nM; GI50 ([5]; read-out: GI50): 3230 nM; GI50 [10]: 1760 nM; TGI [10]: 2000 nM
6 | C/C=C1\NC(=O)[C@H](Cc2ccccc2)NC(=O)[C@@H](C(C)C)NC(=O)[C@@H]([C@H](C)CC)NC(=O)[C@H](NC(=O)[C@H](NC(=O)[C@H](CCCN)NC(=O)[C@H]2CCCN2C(=O)[C@H](NC(=O)[C@@H](NC(=O)[C@@H](NC(=O)[C@@H](CCC(N)=O)NC(=O)CCCC(C)C)[C@@H](C)O)C(C)C)C(C)C)[C@H](C)CC)[C@H](C)OC(=O)[C@H](C(C)C)NC1=O | 1460 | 1320 | 743 | 653 | 1280 | 1230 | 664 | 2790 | 168 | 222 | 361 | 2300 | 2560 | 2870 | 1460 | 1800 | 2220 | 1670 | 915 | 1800 | TGI [1]: 1390 nM; GI50 [3]: 947 nM; GI50 ([3]; read-out: GI50): 1330 nM; GI50 [4]: 1340 nM; GI50 [5]: 350 nM; GI50 ([5]; read-out: GI50): 234 nM; GI50 [10]: 610 nM; TGI [10]: 1080 nM; GI50 [11]: 452 nM; TGI [11]: 649 nM; GI50 [12]: 2420 nM; TGI [12]: 3200 nM
7 | C/C=C1\NC(=O)[C@H](Cc2ccccc2)NC(=O)[C@@H](C(C)C)NC(=O)[C@@H]([C@H](C)CC)NC(=O)[C@H](NC(=O)[C@H](NC(=O)[C@H](CCCNC(=O)c2cc(F)c(F)c(F)c2F)NC(=O)[C@H]2CCCN2C(=O)[C@H](NC(=O)[C@@H](NC(=O)[C@@H](NC(=O)[C@H](NC(=O)CCCC(C)C)C(C)C)[C@@H](C)O)C(C)C)C(C)C)[C@H](C)CC)[C@H](C)OC(=O)[C@H](C(C)C)NC1=O | 726 | 831 | 274 | 441 | 1060 | 1060 | 1040 | 172 | 1580 | 1580 | 1580 | 116 | 95.1 | 202 | 84.2 | 93.8 | 104 | 87.8 | 861 | 869 | GI50 [1]: 831 nM; GI50 [2]: 217 nM; GI50 ([2]; read-out: GI50): 182 nM; GI50 [3]: 357 nM; GI50 ([3]; read-out: GI50): 332 nM; GI50 [4]: 984 nM; TGI [5]: 1040 nM; GI50 ([5]; read-out: GI50): 1040 nM; GI50 [11]: 288 nM; TGI [11]: 685 nM; GI50 [12]: 493 nM; TGI [12]: 595 nM

Reference: ChEMBL document CHEMBL1156597, “Structure-activity relationship of kahalalide F synthetic analogues” (J Med Chem, 2008)
